In the array DNA melting data of Ke et al. (doi:10.1101/2024.01.08.574731) one finds folding enthalpy and Tm data, which are given here for 36 sequences.

Series [1] in a line: folding enthalpy; higher = less favourable; fluorescence melt of hairpins on a sequencing array, two-state fit. The conditions noted are these: sodium 0.088 M. The essentials:
(§1)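 Folding enthalpy and melting temperature come from bootstrapped two-state fits to Cy3 fluorescence of library hairpins carrying annealed Cy3 and quencher oligos on a sequenced MiSeq flow cell. Imaging was done in 50 mM Na-HEPES pH 8.0, 25 mM NaCl, stepping by 2.5 °C up to 60 °C, and signals were normalised to pre-quench Cy3 and to control constructs. Results of four replicates were combined by inverse variance, and fitted temperatures were raised by 9.35 °C to match UV melts.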

The nature of series [2]: melting temperature; fluorescence melt of hairpins on a sequencing array, two-state fit, raised by 9.35 °C to match UV melts. The conditions noted are these: sodium 0.088 M. The gist of the method:
as §1

Turning to GTCCATGGAAACGTGGAC (((((.(....).))))), the folding enthalpy in series [1] was -48.1 kcal/mol. Besides, in series [2], the Tm turned out to be 52.9 °C.

As to GTCCCACGAAAGTGAGAC (((.(((....))).))), the folding enthalpy in series [1] was -30.2 kcal/mol. Moreover, the Tm in series [2] was found to be 49.4 °C.

On to GTCCCAGGAAACTGAGAC (((.(((....))).))), for which, in series [1], the folding enthalpy was -28 kcal/mol. In addition, the Tm in series [2] worked out at 39 °C.

GTCCCATCGAAAGATGAC (((..(((....)))))): in series [1], the folding enthalpy is -12 kcal/mol. Further, the Tm in series [2] turned out to be 25.9 °C.

On to GTCCCCACGAAAGTGGAC (((..(((....)))))), for which, in series [1], the folding enthalpy is -6.73 kcal/mol. The Tm in series [2] was determined as 29.3 °C.

GTCCCCGAAAGGGAGGAC ((((((....)))..))): the folding enthalpy in series [1] was -17.4 kcal/mol. Further, the Tm in series [2] amounted to 49.7 °C.

With GTCCCCGAAAGGGGCGAC ((((((....)))..))), the folding enthalpy in series [1] was -14 kcal/mol. Further, the Tm in series [2] was determined as 65.8 °C.

In the case of GTCCCCGAAAGGGTAGAC ((((((....)))..))), the folding enthalpy in series [1] was -16.1 kcal/mol. The Tm in series [2] was 40.6 °C.

Turning to GTCCCCTCGAAAGAGGAC (((..(((....)))))), the folding enthalpy in series [1] is -8.53 kcal/mol. Also, in series [2], the Tm came out at 33.6 °C.

Regarding GTCCCGCGAAAGCGGAC (((.(((....)))))), the folding enthalpy in series [1] is -9.81 kcal/mol. Besides, the Tm in series [2] was determined as 56.3 °C.

Take GTCCCGGGAAACTGGGAC (((((.(....).))))): the folding enthalpy in series [1] is -37.2 kcal/mol. The Tm in series [2] was found to be 60 °C.

As to GTCCCGGGAAACTGGGGC (.(((.(....).))).), in series [1], the folding enthalpy is -41.1 kcal/mol. Further, the Tm in series [2] came to 48.6 °C.

Regarding GTCCCTCGAAAGAGAGAC (((.(((....))).))), the folding enthalpy in series [1] is -23.3 kcal/mol. Moreover, the Tm in series [2] stood at 46.2 °C.

As for GTCCCTCGAAAGAGCGAC (((.(((....))).))), the folding enthalpy in series [1] was -26.8 kcal/mol. Besides, in series [2], the Tm came out at 40.1 °C.

Regarding GTCCGAACGAAAGTTGAC (((..(((....)))))), the folding enthalpy in series [1] is -15.3 kcal/mol. In addition, in series [2], the Tm came out at 29.1 °C.

For the sequence GTCCGACGAAAGTCCGAC (((.(((....))).))), the folding enthalpy in series [1] was -27.5 kcal/mol. Besides, the Tm in series [2] is 44 °C.

Consider GTCCGACGAAAGTCGAC (((.(((....)))))), for which the folding enthalpy in series [1] was -13.2 kcal/mol. Also, the Tm in series [2] worked out at 44.7 °C.

Consider GTCCGACGAAAGTCTGAC (((.(((....))).))), for which the folding enthalpy in series [1] was -27.1 kcal/mol. Further, the Tm in series [2] was 49.1 °C.

Regarding GTCCGCCGAAAGGCAGAC (((.(((....))).))), the folding enthalpy in series [1] was -21.7 kcal/mol. For the same sequence, the Tm in series [2] turned out to be 54.2 °C.

For the sequence GTCCGCGAAAGCGGAGAC ((((((....)))..))), the folding enthalpy in series [1] is -7 kcal/mol. Besides, the Tm in series [2] came to 56.8 °C.

Turning to GTCCGCGAAAGCGGTGAC ((((((....)))..))), in series [1], the folding enthalpy was -8.67 kcal/mol. Further, the Tm in series [2] came to 41 °C.

As for GTCCGCGAAAGCGTAGAC ((((((....)))..))), the folding enthalpy in series [1] was -16.7 kcal/mol. Besides, in series [2], the Tm was 43 °C.

With GTCCGCGAAAGCGTGGAC ((((((....)))..))), the folding enthalpy in series [1] is -16.9 kcal/mol. Moreover, the Tm in series [2] was determined as 54.8 °C.

For GTCCGCGGAAACGTGGAC ((((.((....)).)))), in series [1], the folding enthalpy is -43.5 kcal/mol. In series [2], the Tm worked out at 62 °C.

In the case of GTCCGTCCGAAAGGAGAC (((..(((....)))))), in series [1], the folding enthalpy is -11.8 kcal/mol. In addition, the Tm in series [2] was found to be 29.1 °C.

GTCCGTGCGAAAGCAGAC (((..(((....)))))): the folding enthalpy in series [1] is -13.8 kcal/mol. Besides, in series [2], the Tm was 32.4 °C.

In the case of GTCCGTGGAAACATGGAC ((((.((....)).)))), in series [1], the folding enthalpy is -36.9 kcal/mol. The Tm in series [2] is 53.6 °C.

As for GTCCGTGGAAACATGGGC (.((.((....)).)).), the folding enthalpy in series [1] was -24.9 kcal/mol. Also, the Tm in series [2] is 44.9 °C.

For GTCCGTGGAAACGCGGAC (((((.(....).))))), the folding enthalpy in series [1] was -39.8 kcal/mol. Also, in series [2], the Tm turned out to be 62.2 °C.

For GTCCTAACGAAAGTTGAC (((..(((....)))))), the folding enthalpy in series [1] was -10.9 kcal/mol. The Tm in series [2] was found to be 26.6 °C.

For GTCCTACCGAAAGGTGAC (((..(((....)))))), the folding enthalpy in series [1] is -11.1 kcal/mol. In addition, the Tm in series [2] came to 32.5 °C.

GTCCTAGGAAACTAGGAC (((((((....))))))): the folding enthalpy in series [1] is -51 kcal/mol. Besides, in series [2], the Tm was determined as 57.2 °C.

For GTCCTCCGAAAGGACGAC (((.(((....))).))), the folding enthalpy in series [1] was -26.1 kcal/mol. The Tm in series [2] was determined as 49.7 °C.

Consider GTCCTCGAAAGAGACGAC ((((((....)))..))), for which the folding enthalpy in series [1] is -20 kcal/mol. Besides, the Tm in series [2] worked out at 42 °C.

In the case of GTCCTCGAAAGAGATGAC ((((((....)))..))), the folding enthalpy in series [1] was -16.2 kcal/mol. Further, the Tm in series [2] stood at 33.4 °C.

GTCCTCGAAAGAGCGAC ((((((....))).))): in series [1], the folding enthalpy was -21.4 kcal/mol. Moreover, in series [2], the Tm is 45.4 °C.
